Measured values reported in ChEMBL document CHEMBL1828577, “Design and synthesis of some new thiophene, thienopyrimidine and thienothiadiazine derivatives of antipyrine as potential antimicrobial agents” (2011).
Converted amounts (≈) assume the structure as drawn. The source made the active and inactive calls. No cut-off for these calls is given here.

Legend:
Type in all cases: functional
[1] = tested on: Syncephalastrum racemosum; assay: Antifungal activity against Syncephalastrum racemosum RCMB 052003 at 10 mg/ml after 3 to 4 days by agar well diffusion method; conditions: for zone of inhibition at 10000 µg/mL: read-out: DIZ
Summary of the method: (§1)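 Agar well diffusion on Sabouraud dextrose agar (glucose–peptone–agar 40:10:15). Culture grown in Sabouraud broth for 3-4 days to 10^5 CFU mL⁻¹; 0.1 mL spread per plate. Wells sealed at the bottom with 0.8% soft agar, then loaded with 100 µl sample at 10 mg mL⁻¹ in DMSO; DMSO control. Incubated at 30 °C for 3–4 days. Zone caliper-read three times; triplicate tests; mean ± SD.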

Aspergillus fumigatus [2] = assay: Antifungal activity against Aspergillus fumigatus RCMB 002003 at 10 mg/ml after 3 to 4 days by agar well diffusion method; conditions: for zone of inhibition at 10000 µg/mL: read-out: DIZ; summary of the method: as §1
Geotrichum candidum [3] = assay: Antifungal activity against Geotrichum candidum RCMB 052006 at 10 mg/ml after 3 to 4 days by agar well diffusion method; conditions: for zone of inhibition at 10000 µg/mL: read-out: DIZ; summary of the method: as §1
Candida albicans [4] = assay: Antifungal activity against Candida albicans RCMB 052002 at 10 mg/ml after 3 to 4 days by agar well diffusion method; conditions: for zone of inhibition at 10000 µg/mL: read-out: DIZ; summary of the method: as §1
Staphylococcus aureus [5] = assay: Antibacterial activity against Staphylococcus aureus RCMB 000106 at 10 mg/ml after 24 hrs by agar well diffusion method; conditions: for zone of inhibition at 10000 µg/mL: RCMB 000106, 24 h, read-out: DIZ
Summary of the method: (§2)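 Agar well diffusion on nutrient agar (tryptone 1%, yeast extract 0.5%, NaCl 0.5%, agar 1%, pH 7.0). Plates spread with centrifuged pellets from a 24 h culture (about 10^4-10^6 CFU/ml). 100 µl of sample at 10 mg/mL in DMSO per 6 mm well, DMSO control. Incubated at 37 °C for 24 h. Inhibition zone diameter (mm) caliper-read three times; test run three times; mean ± SD.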

Bacillus subtilis [6] = assay: Antibacterial activity against Bacillus subtilis RCMB 000107 at 10 mg/ml after 24 hrs by agar well diffusion method; conditions: for zone of inhibition at 10000 µg/mL: RCMB 000107, 24 h, read-out: DIZ; summary of the method: as §2
Pseudomonas aeruginosa [7] = assay: Antibacterial activity against Pseudomonas aeruginosa RCMB 000102 at 10 mg/ml after 24 hrs by agar well diffusion method; conditions: for zone of inhibition at 10000 µg/mL: RCMB 000102, 24 h, read-out: DIZ; summary of the method: as §2
Escherichia coli [8] = assay: Antibacterial activity against Escherichia coli RCMB 000103 at 10 mg/ml after 24 hrs by agar well diffusion method; conditions: for zone of inhibition at 10000 µg/mL: RCMB 000103, 24 h, read-out: DIZ; summary of the method: as §2
[9] = tested on: Syncephalastrum racemosum; assay: Antifungal activity against Syncephalastrum racemosum RCMB 052003 at 30 mg/ml after 3 to 4 days by agar well diffusion method; conditions: read-out: DIZ
Aspergillus fumigatus [10] = assay: Antifungal activity against Aspergillus fumigatus RCMB 002003 after 3 to 4 days by two fold serial dilution method
Summary of the method: (§3)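 MIC by agar plate method. Two-fold serial dilutions in Sabouraud dextrose broth, autoclaved at 121 °C for 25 min; DMSO control. Loop of culture diluted to 10⁵–10⁶ CFU mL⁻¹. Incubated at 30 °C for 3–4 days, then colonies counted. MIC taken as the lowest concentration fully inhibiting growth relative to control, ignoring a single colony or faint haze.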

Geotrichum candidum [11] = assay: Antifungal activity against Geotrichum candidum RCMB 052006 after 3 to 4 days by two fold serial dilution method; summary of the method: as §3
Candida albicans [12] = assay: Antifungal activity against Candida albicans RCMB 052002 after 3 to 4 days by two fold serial dilution method; summary of the method: as §3
[13] = tested on: Syncephalastrum racemosum; assay: Antifungal activity against Syncephalastrum racemosum RCMB 052003 after 3 to 4 days by two fold serial dilution method; summary of the method: as §3
Staphylococcus aureus [14] = assay: Antibacterial activity against Staphylococcus aureus RCMB 000106 after 24 hrs by two fold serial dilution method; conditions: RCMB 000106, 24 h
Summary of the method: (§4)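 MIC by agar plate method. Two-fold serial dilutions in nutrient broth (beef extract 5 g, peptone 10 g per litre, pH 7.0), autoclaved at 121 °C for 25 min; DMSO control. Loop inoculum diluted to 10⁵–10⁶ CFU mL⁻¹. Incubated at 37 °C for 24 h, then colonies counted. MIC taken as the lowest concentration giving complete inhibition, ignoring a single colony or faint haze.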

Bacillus subtilis [15] = assay: Antibacterial activity against Bacillus subtilis RCMB 000107 after 24 hrs by two fold serial dilution method; conditions: RCMB 000107, 24 h; summary of the method: as §4
Pseudomonas aeruginosa [16] = assay: Antibacterial activity against Pseudomonas aeruginosa RCMB 000102 after 24 hrs by two fold serial dilution method; conditions: RCMB 000102, 24 h; summary of the method: as §4
Escherichia coli [17] = assay: Antibacterial activity against Escherichia coli RCMB 000103 after 24 hrs by two fold serial dilution method; conditions: RCMB 000103, 24 h; summary of the method: as §4
Staphylococcus aureus [18] = assay: Antibacterial activity against Staphylococcus aureus RCMB 000106 at 30 mg/ml after 24 hrs by agar well diffusion method; conditions: RCMB 000106, 24 h, read-out: DIZ
Bacillus subtilis [19] = assay: Antibacterial activity against Bacillus subtilis RCMB 000107 at 30 mg/ml after 24 hrs by agar well diffusion method; conditions: RCMB 000107, 24 h, read-out: DIZ

Structure (SMILES) | zone of inhibition at 10000 µg/mL [1] [mm] | zone of inhibition at 10000 µg/mL (Aspergillus fumigatus [2]) [mm] | zone of inhibition at 10000 µg/mL (Geotrichum candidum [3]) [mm] | zone of inhibition at 10000 µg/mL (Candida albicans [4]) [mm] | zone of inhibition at 10000 µg/mL (Staphylococcus aureus [5]) [mm] | zone of inhibition at 10000 µg/mL (Bacillus subtilis [6]) [mm] | diameter of the inhibition zone (DIZ) (Pseudomonas aeruginosa [7]) | zone of inhibition at 10000 µg/mL (Escherichia coli [8]) [mm] | diameter of the inhibition zone (DIZ) (Escherichia coli [8]) | diameter of the inhibition zone (DIZ) [1] | other results
Cc1c(Nc2csc3ncnc(N)c23)c(=O)n(-c2ccccc2)n1C | 13.4 | 12.5 | 12.8 | 11 | 13.9 | 15.2 | inactive | 10.4 |  |  | 
Cc1c(Nc2csc3c2C(=O)N[S+]([O-])N3)c(=O)n(-c2ccccc2)n1C (centres undefined) | 10.6 | 15.1 | 14.4 | 13.4 | 18.3 | 19.2 | inactive |  | inactive |  | 
CCOC(=O)C(=O)CC(=O)Nc1c(C)n(C)n(-c2ccccc2)c1=O |  | 11.1 | 13.4 | 10.6 | 16.3 | 16.2 | inactive |  | inactive | inactive | 
Clc1ccccc1C(c1ccccc1)(c1ccccc1)n1ccnc1 [CLOTRIMAZOLE] |  |  |  |  |  |  |  |  |  |  | zone of inhibition at 30000 µg/mL [9]: 20 mm
Cc1c(NC(=O)/C=C/c2cccs2)c(=O)n(-c2ccccc2)n1C |  | 14.2 |  | 13.4 | 11 | 11.2 | inactive |  | inactive | inactive | diameter of the inhibition zone (DIZ) (Geotrichum candidum [3]): inactive
CCO/C=N\c1scc(Nc2c(C)n(C)n(-c3ccccc3)c2=O)c1C#N | 8.5 | 19.2 | 17.4 | 14.2 | 18.4 | 19.2 |  | 13.8 |  |  | zone of inhibition at 10000 µg/mL (Pseudomonas aeruginosa [7]): 16.2 mm; MIC (Aspergillus fumigatus [10]): 78 µg/mL (≈ 204 µM); MIC (Geotrichum candidum [11]): 78 µg/mL (≈ 204 µM); MIC (Candida albicans [12]): 156 µg/mL (≈ 409 µM); MIC [13]: 625 µg/mL (≈ 1640 µM); MIC (Staphylococcus aureus [14]): 78 µg/mL (≈ 204 µM); MIC (Bacillus subtilis [15]): 39 µg/mL (≈ 102 µM); MIC (Pseudomonas aeruginosa [16]): 78 µg/mL (≈ 204 µM); MIC (Escherichia coli [17]): 156 µg/mL (≈ 409 µM)
Cc1c(NC(=O)CC(=O)C(=O)NN)c(=O)n(-c2ccccc2)n1C | 13.4 | 11.2 | 13.4 |  | 17.2 | 14.4 | inactive |  | inactive |  | diameter of the inhibition zone (DIZ) (Candida albicans [4]): inactive
Cc1c(Nc2csc(NC(=O)CCl)c2C#N)c(=O)n(-c2ccccc2)n1C | 11.2 | 20.1 | 18.3 | 15.4 | 19.4 | 24.1 |  | 16.2 |  |  | zone of inhibition at 10000 µg/mL (Pseudomonas aeruginosa [7]): 18.9 mm; MIC (Aspergillus fumigatus [10]): 39 µg/mL (≈ 97 µM); MIC (Geotrichum candidum [11]): 78 µg/mL (≈ 194 µM); MIC (Candida albicans [12]): 156 µg/mL (≈ 388 µM); MIC [13]: 313 µg/mL (≈ 779 µM); MIC (Staphylococcus aureus [14]): 39 µg/mL (≈ 97 µM); MIC (Bacillus subtilis [15]): 19 µg/mL (≈ 47.3 µM); MIC (Pseudomonas aeruginosa [16]): 39 µg/mL (≈ 97 µM); MIC (Escherichia coli [17]): 78 µg/mL (≈ 194 µM)
CCOC(=O)c1c(Nc2c(C)n(C)n(-c3ccccc3)c2=O)csc1N | 18.2 | 22.1 | 22 | 16.4 | 20.2 | 25.3 |  | 23.8 |  |  | zone of inhibition at 10000 µg/mL (Pseudomonas aeruginosa [7]): 20.8 mm; MIC (Aspergillus fumigatus [10]): 19 µg/mL (≈ 51 µM); MIC (Geotrichum candidum [11]): 39 µg/mL (≈ 105 µM); MIC (Candida albicans [12]): 78 µg/mL (≈ 209 µM); MIC [13]: 39 µg/mL (≈ 105 µM); MIC (Staphylococcus aureus [14]): 39 µg/mL (≈ 105 µM); MIC (Bacillus subtilis [15]): 19 µg/mL (≈ 51 µM); MIC (Pseudomonas aeruginosa [16]): 39 µg/mL (≈ 105 µM); MIC (Escherichia coli [17]): 19 µg/mL (≈ 51 µM)
Cc1c(Nc2csc(N)c2C(N)=O)c(=O)n(-c2ccccc2)n1C |  |  |  |  |  |  | inactive |  | inactive | inactive | diameter of the inhibition zone (DIZ) (Aspergillus fumigatus [2]): inactive; diameter of the inhibition zone (DIZ) (Geotrichum candidum [3]): inactive; diameter of the inhibition zone (DIZ) (Candida albicans [4]): inactive; diameter of the inhibition zone (DIZ) (Staphylococcus aureus [5]): inactive; diameter of the inhibition zone (DIZ) (Bacillus subtilis [6]): inactive
CN[C@@H]1[C@H](O[C@H]2[C@H](O[C@H]3[C@H](O)[C@@H](O)[C@H](N=C(N)N)[C@@H](O)[C@@H]3N=C(N)N)O[C@@H](C)[C@]2(O)C=O)O[C@@H](CO)[C@H](O)[C@H]1O [STREPTOMYCIN] |  |  |  |  |  |  |  |  |  |  | zone of inhibition at 30000 µg/mL (Staphylococcus aureus [18]): 25 mm; zone of inhibition at 30000 µg/mL (Bacillus subtilis [19]): 29 mm
Cc1c(Nc2csc3ncn(N)c(=N)c23)c(=O)n(-c2ccccc2)n1C |  |  |  |  |  |  | inactive |  | inactive | inactive | diameter of the inhibition zone (DIZ) (Aspergillus fumigatus [2]): inactive; diameter of the inhibition zone (DIZ) (Geotrichum candidum [3]): inactive; diameter of the inhibition zone (DIZ) (Candida albicans [4]): inactive; diameter of the inhibition zone (DIZ) (Staphylococcus aureus [5]): inactive; diameter of the inhibition zone (DIZ) (Bacillus subtilis [6]): inactive
CC1(C)S[C@@H]2[C@H](NC(=O)Cc3ccccc3)C(=O)N2[C@H]1C(=O)O [PENICILLIN G] |  |  |  |  |  |  |  |  |  |  | zone of inhibition at 30000 µg/mL (Staphylococcus aureus [18]): 29.4 mm; zone of inhibition at 30000 µg/mL (Bacillus subtilis [19]): 32.5 mm
Cc1c(Nc2csc(N)c2C#N)c(=O)n(-c2ccccc2)n1C | 18.9 | 24.3 | 22.4 | 17.2 | 23.9 | 27.2 |  | 24.4 |  |  | zone of inhibition at 10000 µg/mL (Pseudomonas aeruginosa [7]): 22.8 mm; MIC (Aspergillus fumigatus [10]): 19 µg/mL (≈ 58.4 µM); MIC (Geotrichum candidum [11]): 19 µg/mL (≈ 58.4 µM); MIC (Candida albicans [12]): 39 µg/mL (≈ 120 µM); MIC [13]: 39 µg/mL (≈ 120 µM); MIC (Staphylococcus aureus [14]): 19 µg/mL (≈ 58.4 µM); MIC (Bacillus subtilis [15]): 9.5 µg/mL (≈ 29.2 µM); MIC (Pseudomonas aeruginosa [16]): 39 µg/mL (≈ 120 µM); MIC (Escherichia coli [17]): 19 µg/mL (≈ 58.4 µM)
CCC(C)n1ncn(-c2ccc(N3CCN(c4ccc(OCC5COC(Cn6cncn6)(c6ccc(Cl)cc6Cl)O5)cc4)CC3)cc2)c1=O (centres undefined) [ITRACONAZOLE] |  |  |  |  |  |  |  |  |  |  | zone of inhibition at 30000 µg/mL [9]: 22 mm
CC(=O)Nc1c(C)n(C)n(-c2ccccc2)c1=O |  | 14.3 | 13.4 | 12.2 | 15.9 | 13.2 | inactive | 11.4 |  | inactive | 
